Source: ChEMBL document CHEMBL1127795, “Small-molecule immunostimulants. Synthesis and activity of 7,8-disubstituted guanosines and structurally related compounds” (1994)
Values joined by “and” are separate entries in the source; they are usually repeats but may differ in a detail not shown here. Equal entries are not always repeated.

Columns and labels:
Mus musculus [1] = organism: Mus musculus; assay: Percent of maximum response was tested for its ability to act as B-cell mitogens (mitogenicity); assay type: functional
Summary of the method: (§1)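 CBA/CaJ mouse spleen cells (1 × 10⁵/0.2 mL) exposed to graded compound concentrations, dissolved in water or DMSO and diluted in medium, for 24 h. [³H]thymidine then added for a further 24 h; incorporation by scintillation counting. ED50 and maximal response expressed relative to a concurrently run standard (loxoribine in most cases).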

YAC-1 [2] = assay: Stimulation of natural killer (NK) response in Yac-1 cell line (mouse, lymphoma); Neg indicates a response lower than vehicle control; assay type: functional, cell-based
YAC-1 [3] = assay: Percent of maximum response was tested for its ability to stimulate the natural killer response in murine in vitro cell assays; assay type: functional, Mus musculus
Mus musculus [4] = organism: Mus musculus; assay: Effective dose for its ability to act as B-cell mitogens (mitogenicity); Neg indicates a response lower than vehicle control; assay type: functional; summary of the method: as §1
Mus musculus [5] = organism: Mus musculus; assay: Tested to augment the antibody response of B cells to sheep red blood cell (SRBC) challenge (adjuvanticity); Neg indicates a response lower than vehicle control; assay type: functional, cell-based
Summary of the method: (§2)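 CBA/CaJ spleen cells depleted of T cells with anti-T cell monoclonal antibody (1:1000, 30 min, 4 °C) then complement (37 °C, 45 min). Cultured ± 0.1% SRBC antigen in serum-containing medium with compound from zero to 10⁻³ M for 4 d. Plaque-forming cells counted in agarose with guinea pig complement. ED50 and maximal response relative to a concurrent standard.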

Mus musculus [6] = organism: Mus musculus; assay: Percent of maximum response was tested to augment the antibody response of B cells to sheep red blood cell challenge; assay type: functional; summary of the method: as §2
Mus musculus [7] = assay: In vivo natural killer cell response in splenocytes of mice injected with 2 mg parenteral dose % lysis of YAC-1 cells at effector: target ratio of 100:1; assay type: functional
Summary of the method: (§3)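 Each mouse received 2 mg compound, and spleens were taken at 48 h. Splenocyte NK activity was measured as specific lysis of 5 × 10⁴ ⁵¹Cr-labelled YAC-1 cells over 4 h at four effector:target ratios. Results are mean % lysis ± one standard deviation, N = 3–5 mice per group.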

Mus musculus [8] = assay: In vivo natural killer cell response in splenocytes of mice injected with 2 mg intravenous dose % lysis of YAC-1 cells at effector: target ratio of 200:1; assay type: functional
Summary of the method: (§4)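 Mice dosed intravenously with 2 mg compound, with saline as the vehicle control. Spleens were removed 48 h later. Splenocytes were tested against 5 × 10⁴ ⁵¹Cr-labelled YAC-1 target cells in a 4-h ⁵¹Cr-release assay at four effector:target ratios. Results are mean % lysis ± one standard deviation, N = 3–5 mice per group.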

Mus musculus [9] = organism: Mus musculus; assay: Ability to act as B-cell mitogens; assay type: functional; conditions: read-out: ED50 (the source's name); summary of the method: as §1
Mus musculus [10] = assay: In vivo natural killer cell response in splenocytes of mice injected with 2 mg parenteral dose % lysis of YAC-1 cells at effector: target ratio of 50:1; assay type: functional; summary of the method: as §3
Mus musculus [11] = organism: Mus musculus; assay: Augment antibody response of B cells to sheep red blood cell (SRBC) challenge (adjuvanticity); assay type: functional; conditions: read-out: ED50 (the source's name); summary of the method: as §2
Mus musculus [12] = assay: In vivo natural killer cell response in splenocytes of mice injected with 2 mg parenteral dose % lysis of YAC-1 cells at effector: target ratio of 200:1; assay type: functional; summary of the method: as §3
Mus musculus [13] = assay: In vivo natural killer cell response in splenocytes of mice injected with 2 mg intravenous dose % lysis of YAC-1 cells at effector: target ratio of 25:1; assay type: functional; summary of the method: as §4
Mus musculus [14] = assay: In vivo natural killer cell response in splenocytes of mice injected with 2 mg intravenous dose % lysis of YAC-1 cells at effector: target ratio of 100:1; assay type: functional; summary of the method: as §4
YAC-1 [15] = assay: Stimulation of natural killer (NK) response in Yac-1 cell line (mouse, lymphoma); assay type: functional; conditions: read-out: ED50 (the source's name)
Mus musculus [16] = assay: In vivo natural killer cell response in splenocytes of mice injected with 2 mg intravenous dose % lysis of YAC-1 cells at effector: target ratio of 50:1; assay type: functional; summary of the method: as §4
Mus musculus [17] = assay: In vivo natural killer cell response in splenocytes of mice injected with 2 mg subcutaneous dose. % lysis of YAC-1 cells at effector: target ratio of 50:1; assay type: functional
Summary of the method: (§5)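 Mice dosed subcutaneously with 2 mg compound, with sesame oil as the vehicle control. Splenocytes were harvested 48 h after dosing and assayed in a 4-h ⁵¹Cr-release test against 5 × 10⁴ labelled YAC-1 cells at four effector:target ratios. Results are mean % lysis ± one standard deviation, 3–5 mice per group.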

Mus musculus [18] = assay: In vivo natural killer cell response in splenocytes of mice injected with 2 mg subcutaneous dose. % lysis of YAC-1 cells at effector: target ratio of 100:1; assay type: functional; summary of the method: as §5
Mus musculus [19] = assay: In vivo natural killer cell response in splenocytes of mice injected with 2 mg subcutaneous dose. % lysis of YAC-1 cells at effector: target ratio of 200:1; assay type: functional; summary of the method: as §5
Mus musculus [20] = assay: In vivo natural killer cell response in splenocytes of mice injected with 2 mg intravenous dose. % lysis of YAC-1 cells at effector: target ratio of 50:1; assay type: functional; summary of the method: as §4
Mus musculus [21] = assay: In vivo natural killer cell response in splenocytes of mice injected with 2 mg parenteral dose. % lysis of YAC-1 cells at effector: target ratio of 25:1; assay type: functional; summary of the method: as §3
Mus musculus [22] = assay: In vivo natural killer cell response in splenocytes of mice injected with 2 mg intravenous dose. % lysis of YAC-1 cells at effector: target ratio of 100:1; assay type: functional; summary of the method: as §4
Mus musculus [23] = assay: In vivo natural killer cell response in splenocytes of mice injected with 2 mg subcutaneous dose. % lysis of YAC-1 cells at effector: target ratio of 25:1; assay type: functional; summary of the method: as §5
Mus musculus [24] = assay: In vivo natural killer cell response in splenocytes of mice injected with 2 mg intravenous dose. % lysis of YAC-1 cells at effector: target ratio of 200:1; assay type: functional; summary of the method: as §4
Mus musculus [25] = assay: In vivo natural killer cell response in splenocytes of mice injected with 2 mg parenteral dose. % lysis of YAC-1 cells at effector: target ratio of 50:1; assay type: functional; summary of the method: as §3
Mus musculus [26] = assay: In vivo natural killer cell response in splenocytes of mice injected with 2 mg parenteral dose. % lysis of YAC-1 cells at effector: target ratio of 100:1; assay type: functional; summary of the method: as §3
YAC-1 [27] = assay: Percent of maximum response was tested for its ability to stimulate the natural killer (NK) response in murine in vitro cell assays; assay type: functional, Mus musculus
YAC-1 [28] = assay: Tested for its ability to stimulate the natural killer (NK) response in murine in vitro cell assays; assay type: functional; conditions: Mus musculus, read-out: ED50 (the source's name)
Mus musculus [29] = organism: Mus musculus; assay: Effective dose was tested for its ability to act as B-cell mitogens (mitogenicity); assay type: functional; conditions: read-out: ED50 (the source's name); summary of the method: as §1

Row | SMILES | Max response (Mus musculus [1]) | Max response (YAC-1 [3]) | ED50 (Mus musculus [4]) | ED50 (Mus musculus [5]) | Max response (Mus musculus [6]) | EC50 (Mus musculus [11]) | EC50 (YAC-1 [15]) | also measured
1 | Cc1nc2nc3c(c(O)n2n1)n(CCN1CCCCC1)c(=O)n3C1OC(CO)[C@@H](O)[C@H]1O (some centres undefined) | 0.1% | 0% | Negative | Negative | 1% | – | – | ED50 (YAC-1 [2]): Negative
2 | C=CCn1c(=O)n(C2C=CC(CO)O2)c2nc(N)nc(O)c21 (centres undefined) | 84% | 89% | – | – | 45% | 6 µM | 11 µM | Ratio (Mus musculus [7]): 33.2 and 15.7; Ratio (Mus musculus [8]): 47.4; EC50 (Mus musculus [9]): 30 µM; Ratio (Mus musculus [10]): 25.2; Ratio (Mus musculus [12]): 50.8; Ratio (Mus musculus [13]): 16.1; Ratio (Mus musculus [14]): 36.4; Ratio (Mus musculus [16]): 25.7
3 | C=CCn1c(=O)n([C@@H]2O[C@H](CO)[C@H]3OC(C)(CCC(=O)NC)O[C@H]32)c2nc(N)nc(O)c21 (some centres undefined) | 0% | 0% | Negative | Negative | 9% | – | – | ED50 (YAC-1 [2]): Negative
4 | Nc1nc(O)c2nc(S)n([C@H]3O[C@H](CO)[C@@H](O)[C@H]3O)c2n1 | 6% | 0% | Negative | Negative | 8% | – | – | ED50 (YAC-1 [2]): Negative
5 | Nc1nc(O)c2c(n1)n(C1OC(CO)[C@@H](O)[C@H]1O)c(=O)n2CCN1CCCCC1 (some centres undefined) | 0% | – | Negative | Negative | 0% | – | – | –
6 | C=CCn1c(=S)n(C2OC(COC(=O)c3ccccc3)[C@H]3OC(C)(C)O[C@@H]23)c2nc(N)nc(O)c21 (some centres undefined) | 0% | – | Negative | – | 77% | 47 µM | – | –
7 | Nc1nc(O)c2c(n1)n(C1OC(CO)[C@@H](O)[C@H]1O)c(=O)n2Cc1ccc([N+](=O)[O-])cc1 (some centres undefined) | 16% | 50% | – | – | 147% | 40 µM | 48 µM | Ratio (Mus musculus [17]): 15.8; EC50 (Mus musculus [9]): 50 µM; Ratio (Mus musculus [18]): 20.7; Ratio (Mus musculus [19]): 27.4 and 9.9
8 | CCCCCCCCCCn1c(=O)n(C2OC(CO)[C@@H](O)[C@H]2O)c2nc(N)nc(O)c21 (some centres undefined) | 0% | – | Negative | Negative | 0% | – | – | –
9 | C=CCn1c(=O)n([C@@H]2O[C@H](CO)[C@@H](O)[C@H]2O)c2nc(N)[nH]c(=O)c21 [LOXORIBINE] | 100% | 100% | – | – | 100% | 3 µM | 13 µM | Ratio (Mus musculus [20]): 38.6; Ratio (Mus musculus [17]): 12.7; Ratio (Mus musculus [21]): 7.7; EC50 (Mus musculus [9]): 10 µM; Ratio (Mus musculus [22]): 48.9; Ratio (Mus musculus [23]): 9.3; Ratio (Mus musculus [24]): 52.2; Ratio (Mus musculus [25]): 11.8; Ratio (Mus musculus [12]): 29.6; Ratio (Mus musculus [13]): 22.8; Ratio (Mus musculus [18]): 19.5; Ratio (Mus musculus [19]): 27.6; Ratio (Mus musculus [26]): 18.9
10 | C=CCn1c(=O)n(C2CN(CCCC)CC(CO)O2)c2nc(N)nc(O)c21 (centres undefined) | 52% | – | – | – | 38% | 5 µM | – | Max response (YAC-1 [27]): 94%; EC50 (YAC-1 [28]): 17 µM; EC50 (Mus musculus [29]): 49 µM
11 | Nc1nc(O)c2c(n1)n(C1OC(CO)[C@@H](O)[C@H]1O)c(=O)n2Cc1ccc(Cl)c(Cl)c1 (some centres undefined) | 0% | 15% | Negative | Negative | 55% | – | 110 µM | –
12 | Cn1c(=O)n2c3c1c(=O)nc(N)n3CC1OC2[C@H](O)C1O (single isomer, unassigned) | 0% | 6% | Negative | Negative | 9% | – | – | ED50 (YAC-1 [2]): Negative
13 | C=CCn1c(=O)n([C@@H]2O[C@H](CO)[C@H]3OC(C)(CCC(=O)OCC)O[C@H]32)c2nc(N)nc(O)c21 (some centres undefined) | 0% | 19% | Negative | – | 44% | 139 µM | 150 µM | –
14 | C=CCn1c(=O)n(C2CCC(CO)C2)c2nc(N)nc(O)c21 (centres undefined) | 0% | – | Negative | – | 26% | 226 µM | – | –
15 | C=CCn1c(=O)n(C2C[C@H](O)C(CO)O2)c2nc(N)nc(O)c21 (some centres undefined) | 131% | 75% | – | – | 99% | 30 µM | 100 µM | EC50 (Mus musculus [29]): 134 µM
16 | Nc1nc(O)c2c(n1)n(C1OC(CO)[C@@H](O)[C@H]1O)c(=O)n2CC(=O)c1ccc(Cl)cc1 (some centres undefined) | 0% | – | Negative | – | 23% | 1620 µM | – | –
17 | CCCn1c(=O)n(C2CCC(CO)O2)c2nc(NC(=O)C(C)(C)C)nc(O)c21 (centres undefined) | 4% | 0% | Negative | Negative | 19% | – | – | ED50 (YAC-1 [2]): Negative
